Cneo AK release – causes C. neoformans cell lysis; hit rate 0.2% among 360,000; adenylate kinase release luminescence, 4 h; normalised: neutral wells 0, clomiphene wells 100; lysis activity, % at 15 µM;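 active means mean lysis activity across replicates of at least 80%, whatever share of replicates individually reach that level; inactive means mean lysis activity below 80%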
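Test system: log-phase Cryptococcus neoformans yeast cells. Input: 5 × 10^6 yeast cells/mL. Medium: fresh YPD growth medium. Doses: single dose. Incubation: static 4 h at 37 °C with compound, 1 h detection. Measured by: luminescent adenylate kinase detection reagent. Read-out: signal increase indicating cell lysis. Benchmarks: Clomiphene.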
MLL AF4-AF9 inh – MLL-AF4/AF9 protein interaction inhibition | AID 651704 | AlphaScreen, biotin-AF4 peptide binding to FLAG-AF9 | P42568 | hit rate 0.47% among 350,000 | inhibition, % at 10 µM;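 active means every replicate reaching a set inhibition limit, whatever the replicate mean, cut at about 25% in these data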
rRNA inh HTS – inhibitors of bacterial rRNA selective over humanized ribosomes | E. coli WT GFP vs humanized-ribosome RFP mutants, fluorescence, 24 h; stronger effect = lower value; DMSO median 0, no signal -100 | GFP signal change (wild-type ribosome), % (no concentration beside the values) | hit rate 1.6% among 350,000;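 active means significant combined selectivity score with lowered wild-type GFP, culture density cut under 30%, mutant RFP and density less affected; inactive means any of these conditions unmet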
PfHsp90 yeast 2 – growth inhibition of yeast expressing Plasmodium Hsp90 | inhibition, % at 9.4 µM | AID 504621 | hit rate 0.32% among 310,000 | S. cerevisiae expressing PfHsp90, BacTiter-Glo ATP, 48 h; yeast lacking PDR1 and PDR3 efflux regulators;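 active means every replicate shows inhibition above about 80%, whatever the replicate mean, limit read from the data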
S100A4 inh HTS – S100A4-myosin IIA interaction inhibition; P26447; S100A4/TAMRA-MyoIIA peptide fluorescence polarization; inhibition, % at 10.7 µM; hit rate 0.14% among 360,000; AID 652163;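 active means mean inhibition of at least 70% across replicates, with every replicate also reaching that level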
Target sequence (P26447 whole entry, looked up): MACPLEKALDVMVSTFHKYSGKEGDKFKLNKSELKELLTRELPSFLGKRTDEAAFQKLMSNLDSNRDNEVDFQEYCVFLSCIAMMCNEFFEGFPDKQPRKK
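Test system: S100A4 monomer protein; Medium: HEPES pH 7.2 with CaCl2, KCl, NaCl, DTT, Triton; Probe or stimulus: TAMRA-labelled myosin IIA heavy-chain peptide probe, 5 nM; Doses: one dose per compound; Times: polarization read 5 min after assay mix addition, stable 5–60 min; Benchmarks: neutral control DMSO, positive control TFP.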
DENV2 CPE – protects cells from dengue virus 2 cytopathic effect | DENV2-infected cells, cytopathic effect rescue, plate reader | CPE inhibition, % at 9.99 µM | hit rate 1.7% among 350,000 | AID 651640; in the data active means CPE inhibition above about 20%, passing the limit was not always enough; tested in BHK-21 cells
Each line names hits and unclear results; the compound was inactive in the other large screens. Sampled rows, rich in hits. Any-hit rate of the full collection: about 3.2%.

N=c1c2c(ncn1CCCO)Oc1c(ccc3ccccc13)C2c1ccccc1 (configuration not stated)	rRNA inh HTS -40 (no result: Cneo AK release, MLL AF4-AF9 inh)
Cc1ccc(CNC(=O)C(CC(C)C)OC(=O)c2ccco2)cc1 (configuration not stated)	DENV2 CPE 30
Cc1ccc(CNC(=O)[C@H](C)N2C(=O)N3CCc4c([nH]c5ccccc45)[C@@]3(C)C2=O)cc1	DENV2 CPE 35
CCCCN1C[C@H](Cc2ccccc2)[C@@H](CC(=O)NCc2ccc(OC)cc2)C1=O	DENV2 CPE 48.0
COc1ccc2c3c([nH]c2c1)[C@H](CO)N(C(=O)c1cccc(F)c1)CC31CCN(C(=O)c2ccccc2)CC1	none (no result: Cneo AK release, PfHsp90 yeast 2)
CN1C(=O)c2cc(NC(=O)C3CCOCC3)ccc2OC[C@@H]2O[C@@H](CC(=O)NC3CCCC3)CC[C@@H]21	DENV2 CPE inconclusive (no result: PfHsp90 yeast 2)
CC(=O)N1[C@H](CO)[C@@H](c2ccc(-c3ccccc3)cc2)[C@@H]1CNC(=O)C1CC1	none (no result: MLL AF4-AF9 inh, PfHsp90 yeast 2, S100A4 inh HTS)
COc1ccc(NC(=O)N(C)C[C@H]2OCCCC[C@@H](C)Oc3ccc(NC(=O)C4CCCCC4)cc3C(=O)N([C@H](C)CO)C[C@H]2C)cc1	none (no result: PfHsp90 yeast 2)
CN1C(=O)c2cc(NC(=O)c3cccs3)ccc2OC[C@H]2O[C@H](CC(=O)O)CC[C@@H]21	none (no result: PfHsp90 yeast 2)
CC(=O)N1[C@@H]2CN(S(=O)(=O)c3cccc(C)c3)c3ccccc3[C@@H]2[C@@H]1CO	none (no result: MLL AF4-AF9 inh, PfHsp90 yeast 2, S100A4 inh HTS)
CC(=O)N1[C@H](C(=O)N(C)C)[C@@H](CO)[C@@H]2Cn3c(ccc(-c4ccccc4F)c3=O)[C@@H]21	DENV2 CPE 34.4 (no result: PfHsp90 yeast 2)
CN1c2ccc(C3=CCCCC3)cc2[C@@H]2[C@@H](CCN2C(=O)C2CC2)[C@@H]1CO	MLL AF4-AF9 inh inconclusive (no result: Cneo AK release, PfHsp90 yeast 2)
O=C1S/C(=C\c2ccc(N3CCOCC3)o2)C(=O)N1c1ccccc1	none (no result: Cneo AK release)
Fc1ccc(Nc2cccc3nccnc23)cc1	none (no result: MLL AF4-AF9 inh, rRNA inh HTS, S100A4 inh HTS, DENV2 CPE)
C[C@@H]1CN([C@@H](C)CO)C(=O)c2cc(-c3cccc(F)c3)cnc2O[C@@H]1CN(C)C(=O)Nc1cc(F)ccc1F	DENV2 CPE 26 (no result: PfHsp90 yeast 2)
Fc1ccc(F)c(C2=NNC(=Nc3ccccc3F)SC2)c1	DENV2 CPE 86
Cc1noc(C)c1CSCC(=O)Nc1nc2ccccc2s1	rRNA inh HTS -23
C[C@@H]1CN([C@@H](C)CO)C(=O)c2cc(C#CC3CCCCC3)cnc2O[C@@H]1CN(C)Cc1cccnc1	none (no result: Cneo AK release, MLL AF4-AF9 inh, PfHsp90 yeast 2, S100A4 inh HTS, DENV2 CPE)
C[C@@H]1CN([C@H](C)CO)C(=O)c2cc(NC(=O)c3ccccc3)ccc2O[C@@H](C)CCCCO[C@H]1CN(C)Cc1ccccc1	none (no result: MLL AF4-AF9 inh, PfHsp90 yeast 2, S100A4 inh HTS)
C[C@@H]1CN([C@@H](C)CO)C(=O)c2cc(NC(=O)CCCN(C)C)ccc2O[C@@H]1CN(C)Cc1ccccc1	DENV2 CPE 30 (no result: PfHsp90 yeast 2)
CN(C)c1ccc(C=C2C=C(c3ccccc3)OC2=O)cc1	none (no result: PfHsp90 yeast 2)
COc1ccc(S(=O)(=O)Nc2ccc3c(c2)C(=O)N([C@H](C)CO)C[C@@H](C)[C@H](CN(C)C(=O)Nc2ccc(C(F)(F)F)cc2)OCCCC[C@H](C)O3)cc1	none (no result: PfHsp90 yeast 2)
COc1ccccc1C#Cc1ccc2c(c1)O[C@@H](CN(C)C(C)=O)[C@@H](C)CN([C@H](C)CO)S2(=O)=O	Cneo AK release 98.7, DENV2 CPE inconclusive (no result: PfHsp90 yeast 2)
CCOC(=O)c1ccc(NC(=O)CC2C(=O)OCCN2CC)cc1 (configuration not stated)	PfHsp90 yeast 2 108 (no result: Cneo AK release)
C[C@@H]1CN([C@@H](C)CO)C(=O)Cc2cc(NC(=O)Nc3ccccc3)ccc2O[C@H]1CN(C)C(=O)Nc1ccc(C(F)(F)F)cc1	none (no result: MLL AF4-AF9 inh, PfHsp90 yeast 2, S100A4 inh HTS)
C/C=C/c1ccc2c(c1)O[C@H](CN(C)C(=O)Nc1ccc(C(F)(F)F)cc1)[C@H](C)CN([C@H](C)CO)S2(=O)=O	none (no result: PfHsp90 yeast 2)
CC(C)(C)NC[C@@H](O)COc1cccc2c1CCCC2=O	DENV2 CPE 31
O=C(Cc1cccc2ccccc12)OCn1nnc2ccccc2c1=O	rRNA inh HTS -18
C[C@H](CO)N1C[C@H](C)[C@H](CN(C)Cc2ccc(C(=O)O)cc2)Oc2ccc(NC(=O)C3CC3)cc2C1=O	none (no result: PfHsp90 yeast 2)
C[C@@H]1CN([C@@H](C)CO)C(=O)Cc2cc(NS(=O)(=O)c3ccccc3)ccc2O[C@H]1CN(C)CC1CCCCC1	none (no result: PfHsp90 yeast 2)
C[C@H](CO)N1C[C@H](C)[C@@H](CN(C)Cc2ccc(-c3ccccc3)cc2)Oc2ccc(NC(=O)NC3CCCCC3)cc2C1=O	none (no result: PfHsp90 yeast 2)
COc1ccc(S(=O)(=O)N(C)C[C@H]2OCCCC[C@@H](C)Oc3ccc(NC(=O)NC(C)C)cc3C(=O)N([C@@H](C)CO)C[C@@H]2C)cc1	none (no result: PfHsp90 yeast 2)
C[C@H](CO)N1C[C@H](C)[C@@H](CN(C)Cc2ccccc2)OCCCC[C@H](C)Oc2ccc(NC(=O)c3ccccc3)cc2C1=O	none (no result: MLL AF4-AF9 inh, PfHsp90 yeast 2, S100A4 inh HTS)
O=S(=O)(c1cccc2cccnc12)N1CCCCC1	none (no result: PfHsp90 yeast 2)
CC(C)c1ccc(NC(=S)Nc2ccc3cn[nH]c3c2)cc1	rRNA inh HTS -46 (no result: DENV2 CPE)
CN1/C(=C\C=N\O)C(C)(C)c2ccccc21	none
